Data reported in BindingDB's records for doi:10.1016/j.bmcl.2014.05.064 (The University of Tokyo, 2014).

Target: T1, NPC intracellular cholesterol transporter 1 [I1061T] (Homo sapiens, UniProt O15118, I1061T)
T1 construct: gene NPC1
Experiment: Binding affinity to FLAG/tGFP-tagged NPC1 I1061T mutant (unknown origin) expressed in HEK293 cells assessed as localization after 24 hrs by fluorescence microscopy
Outline: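 HEK293 cells stably expressing NPC1 I1061T-tGFP were exposed to compound for 24 h, fixed, and nuclei stained with Hoechst 33342. In the images, each cell was scored by tGFP pattern: ER 0, mixed ER+vesicle 0.5, vesicular 1. Scores were averaged to give the vesicular-localization percentage, and EC50 was taken from concentration-response. Data are mean ± standard deviation of three independent experiments.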

T1 sequence (O15118 23-1278 I1061T limits assumed): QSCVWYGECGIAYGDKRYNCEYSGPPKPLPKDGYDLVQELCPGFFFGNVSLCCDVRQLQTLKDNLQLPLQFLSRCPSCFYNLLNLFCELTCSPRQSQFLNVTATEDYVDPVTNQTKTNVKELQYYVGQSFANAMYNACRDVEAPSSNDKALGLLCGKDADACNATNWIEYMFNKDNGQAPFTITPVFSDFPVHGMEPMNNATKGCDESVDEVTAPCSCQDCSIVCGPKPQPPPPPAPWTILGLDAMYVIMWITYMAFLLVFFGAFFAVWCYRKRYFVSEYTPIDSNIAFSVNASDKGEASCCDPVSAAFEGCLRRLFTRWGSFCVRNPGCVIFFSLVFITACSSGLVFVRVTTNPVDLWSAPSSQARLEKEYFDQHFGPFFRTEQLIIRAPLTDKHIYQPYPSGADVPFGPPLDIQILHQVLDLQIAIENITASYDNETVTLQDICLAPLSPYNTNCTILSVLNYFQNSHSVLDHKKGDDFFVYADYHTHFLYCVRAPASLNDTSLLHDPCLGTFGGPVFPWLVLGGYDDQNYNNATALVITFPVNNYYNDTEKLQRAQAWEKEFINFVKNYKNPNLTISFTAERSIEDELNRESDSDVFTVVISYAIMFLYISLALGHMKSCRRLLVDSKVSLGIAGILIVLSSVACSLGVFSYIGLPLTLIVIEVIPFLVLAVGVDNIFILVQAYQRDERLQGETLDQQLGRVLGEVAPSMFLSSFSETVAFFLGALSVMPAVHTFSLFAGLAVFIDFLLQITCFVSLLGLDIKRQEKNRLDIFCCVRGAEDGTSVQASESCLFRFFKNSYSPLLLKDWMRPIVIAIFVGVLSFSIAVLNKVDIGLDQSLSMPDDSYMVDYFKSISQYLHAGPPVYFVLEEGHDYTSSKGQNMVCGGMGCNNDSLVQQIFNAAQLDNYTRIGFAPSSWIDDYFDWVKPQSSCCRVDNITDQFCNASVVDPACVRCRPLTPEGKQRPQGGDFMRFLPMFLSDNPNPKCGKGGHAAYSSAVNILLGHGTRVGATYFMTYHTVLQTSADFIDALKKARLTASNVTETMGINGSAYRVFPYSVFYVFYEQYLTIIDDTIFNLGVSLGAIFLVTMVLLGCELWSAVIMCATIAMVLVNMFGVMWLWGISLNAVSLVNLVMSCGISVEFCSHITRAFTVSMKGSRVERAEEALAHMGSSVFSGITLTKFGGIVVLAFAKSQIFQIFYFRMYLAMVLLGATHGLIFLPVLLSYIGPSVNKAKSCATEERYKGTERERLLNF

Row | Compound | EC50 [nM]
1 | C[C@H](CNC(=O)c1cc(C(F)(F)F)cc(C(F)(F)F)c1)[C@H]1CC[C@H]2[C@@H]3C[C@@H](O)[C@@]4(O)C[C@@H](OCC(=O)N5CCOCC5)CC[C@]4(C)[C@H]3CC[C@]12C | 86
2 | CC(C)CCC[C@@H](C)[C@H]1CC[C@H]2[C@@H]3C[C@@H](O)[C@@]4(O)C[C@@H](OCC(=O)N5CCOCC5)CC[C@]4(C)[C@H]3CC[C@]12C | 150
3 | CC(C)CCC[C@@H](C)[C@H]1CC[C@H]2[C@@H]3C(=O)C=C4C[C@@H](OCC(=O)N5CCOCC5)CC[C@]4(C)[C@H]3CC[C@]12C | 290
4 | CC(C)CCC[C@@H](C)[C@H]1CC[C@H]2[C@@H]3[C@@H](O)C=C4C[C@@H](OCC(=O)N5CCOCC5)CC[C@]4(C)[C@H]3CC[C@]12C | 360
5 | CC[C@H](/C=C/[C@@H](C)[C@H]1CC[C@H]2[C@@H]3C[C@@H](O)[C@@]4(O)C[C@@H](OCC(=O)N5CCOCC5)CC[C@]4(C)[C@H]3CC[C@]12C)C(C)C | 360
6 | CC(C)C(=O)NC[C@@H](C)[C@H]1CC[C@H]2[C@@H]3C[C@@H](O)[C@@]4(O)C[C@@H](OCC(=O)N5CCOCC5)CC[C@]4(C)[C@H]3CC[C@]12C | 370
7 | CC(C)CCC[C@@H](C)[C@H]1CC[C@H]2[C@@H]3C[C@@H](O)[C@@]4(O)C[C@@H](OCC(=O)N(CCO)CCO)CC[C@]4(C)[C@H]3CC[C@]12C | 560
8 | CC(C)CCC[C@@H](C)[C@H]1CC[C@H]2[C@@H]3C[C@@H](O)[C@@]4(O)C[C@@H](OCC(N)=O)CC[C@]4(C)[C@H]3CC[C@]12C | 840
9 | C[C@H](CCCC(C)(C)O)[C@H]1CC[C@H]2[C@@H]3CC=C4C[C@@H](OCC(=O)N5CCOCC5)CC[C@]4(C)[C@H]3CC[C@]12C | 880
10 | CC(C)CCC[C@@H](C)[C@H]1CC[C@H]2[C@@H]3C[C@@H](O)[C@@]4(O)C[C@@H](OCCN5CCOCC5)CC[C@]4(C)[C@H]3CC[C@]12C | 1000
11 | C[C@H](CCCC(C)(C)O)[C@H]1CC[C@H]2[C@@H]3CC=C4C[C@@H](OCC(=O)N(C)C)CC[C@]4(C)[C@H]3CC[C@]12C | 1400
12 | C[C@H](CCCC(C)(C)O)[C@H]1CC[C@H]2[C@@H]3C(=O)C=C4C[C@@H](O)CC[C@]4(C)[C@H]3CC[C@]12C | 1500
13 | CC(C)CCC[C@@H](C)[C@H]1CC[C@H]2[C@@H]3CC(=O)[C@@]4(O)C[C@@H](O)CC[C@]4(C)[C@H]3CC[C@]12C | 1700
14 | C[C@H](CCCC(C)(C)O)[C@H]1CC[C@H]2[C@@H]3C[C@@H](O)[C@@]4(O)C[C@@H](O)CC[C@]4(C)[C@H]3CC[C@]12C | 1700
15 | CCN(CC)C(=O)CC[C@@H](C)[C@H]1CC[C@H]2[C@@H]3CC=C4C[C@@H](O)CC[C@]4(C)[C@H]3CC[C@]12C | 1700
16 | CC(C)CCC[C@@H](C)[C@H]1CC[C@H]2[C@@H]3C[C@@H](O)[C@@]4(O)C[C@@H](OCC(=O)N5CCCCC5)CC[C@]4(C)[C@H]3CC[C@]12C | 1800
17 | C[C@H](CCCC(C)(C)O)[C@H]1CC[C@H]2[C@@H]3[C@@H](O)C=C4C[C@@H](O)CC[C@]4(C)[C@H]3CC[C@]12C | 1900

Row | Compound | EC50 [nM]
18 | CC(C)CCC[C@@H](C)[C@H]1CC[C@H]2[C@@H]3[C@@H](O)C=C4C[C@@H](OCCO)CC[C@]4(C)[C@H]3CC[C@]12C | 3400
19 | C[C@H](CCCC(C)(C)O)[C@H]1CC[C@H]2[C@@H]3CCC4=CC(=O)CC[C@]4(C)[C@H]3CC[C@]12C | 4000
20 | CCN(CC)C(=O)CO[C@H]1CC[C@@]2(C)C(=CC[C@H]3[C@@H]4CC[C@H]([C@H](C)CCCC(C)(C)O)[C@@]4(C)CC[C@@H]32)C1 | 4800
21 | CC(C)CCC[C@@H](C)[C@H]1CC[C@H]2[C@@H]3[C@@H](O)C=C4C[C@@H](OC(=O)N5CCOCC5)CC[C@]4(C)[C@H]3CC[C@]12C | 6100
22 | C[C@H](CNC(=O)N(C)C)[C@H]1CC[C@H]2[C@@H]3C[C@@H](O)[C@@]4(O)C[C@@H](OCC(=O)N5CCOCC5)CC[C@]4(C)[C@H]3CC[C@]12C | 6800
23 | CCN(CC)CCO[C@H]1CC[C@@]2(C)C(=CC[C@H]3[C@@H]4CC[C@H]([C@H](C)CCCC(C)(C)O)[C@@]4(C)CC[C@@H]32)C1 | 9900
24 | C[C@H](COc1cc(C(F)(F)F)cc(C(F)(F)F)c1)[C@H]1CC[C@H]2[C@@H]3C[C@@H](O)[C@@]4(O)C[C@@H](OCC(=O)N5CCOCC5)CC[C@]4(C)[C@H]3CC[C@]12C | > 10000
25 | CC(C)CCC[C@@H](C)[C@H]1CC[C@H]2[C@@H]3CC(=O)[C@H]4C[C@@H](O)CC[C@]4(C)[C@H]3CC[C@]12C [5alpha-CHOLESTAN-3beta-OL-6-ONE] | 3400
26 | C[C@H](CCCC(C)(C)O)[C@H]1CC[C@H]2[C@@H]3CC=C4C[C@@H](O)CC[C@]4(C)[C@H]3CC[C@]12C [(1S,2R,5S,10S,11S,14R,15R)-14-[(2R)-6-hydroxy-6-methylheptan-2-yl]-2,15-dimethyltetracyclo[8.7.0.0^{2,7}.0^{11,15}]heptadec-7-en-5-ol] | 3300
27 | CC(C)CC[C@H](O)[C@@H](C)[C@H]1CC[C@H]2[C@@H]3CC=C4C[C@@H](O)CC[C@]4(C)[C@H]3CC[C@]12C [(1S,2R,5S,10S,11S,14R,15S)-14-[(2S,3S)-3-hydroxy-6-methylheptan-2-yl]-2,15-dimethyltetracyclo[8.7.0.0^{2,7}.0^{11,15}]heptadec-7-en-5-ol] | 2900
28 | C[C@H](CCC(=O)N(C)C)[C@H]1CC[C@H]2[C@@H]3CC=C4C[C@@H](O)CC[C@]4(C)[C@H]3CC[C@]12C [(4R)-4-[(1S,2R,5S,10S,11S,14R,15R)-5-hydroxy-2,15-dimethyltetracyclo[8.7.0.0^{2,7}.0^{11,15}]heptadec-7-en-14-yl]-N,N-dimethylpentanamide] | 3100
29 | CC(C)CCC[C@@H](C)[C@H]1CC[C@H]2[C@@H]3C[C@@H](O)[C@@]4(O)C[C@@H](O)CC[C@]4(C)[C@H]3CC[C@]12C [CHEBI:28082] | 1700
30 | CC(C)CCC[C@@H](C)[C@H]1CC[C@H]2[C@@H]3[C@@H](O)C=C4C[C@@H](O)CC[C@]4(C)[C@H]3CC[C@]12C [CHEBI:42989] | 3400
31 | CC(C)CCC[C@@H](C)[C@H]1CC[C@H]2[C@@H]3C(=O)C=C4C[C@@H](O)CC[C@]4(C)[C@H]3CC[C@]12C [CHEBI:64294] | 8700
32 | CC(C)CCC[C@@H](C)[C@H]1CC[C@H]2[C@@H]3CC[C@@]4(O)[C@@H](O)[C@@H](O)CC[C@]4(C)[C@H]3CC[C@]12C [Cholestane-3b,4b,5a-triol] | 4300
33 | C[C@]12CC[C@H](O)CC1=CC[C@@H]1[C@@H]2CC[C@]2(C)C(=O)CC[C@@H]12 [Prasterone] | > 10000
